Assay results as given in ChEMBL document CHEMBL4312005, “Optimization of pyrrolizine-based Schiff bases with 4-thiazolidinone motif: Design, synthesis and investigation of cytotoxicity and anti-inflammatory potency” (Eur J Med Chem, 2020).
Blank lines part the entries; values can stand above or below the molecule they belong to.

How the values were obtained:
[1] = system: MCF7; experiment: Antiproliferative activity against human MCF7 cells assessed as cell viability at 5 uM incubated for 48 hrs by MTT assay (reference value: 100 %); type: functional; conditions: MCF7, 48 h, read-out: Activity
How it was run: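 Preliminary single-dose screen by MTT assay. MCF-7 cells grown in DMEM/10% FBS were exposed to 5 μM compound for 48 h, and growth% was determined. Values are mean ± S.D., n = 6.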

[2] = system: MCF7; experiment: Antiproliferative activity against human MCF7 cells assessed as reduction in cell growth incubated for 72 hrs by MTT assay; type: functional, cell-based; conditions: MCF7, 72 h
How it was run: (§1)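 MTT assay on MCF-7, A2780, HT29 and normal MRC5 fibroblast lines (ATCC) grown in DMEM with 10% FBS. Cells exposed to compounds for 72 h, then reduced MTT read at 570 nm.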

[3] = system: A2780; experiment: Antiproliferative activity against human A2780 cells assessed as reduction in cell growth incubated for 72 hrs by MTT assay; type: functional, cell-based; conditions: A2780, 72 h; how it was run: as §1
[4] = system: HT-29; experiment: Antiproliferative activity against human HT-29 cells assessed as reduction in cell growth incubated for 72 hrs by MTT assay; type: functional, cell-based; conditions: HT-29, 72 h; how it was run: as §1
[5] = system: MRC5; experiment: Cytotoxicity against human MRC5 cells assessed as reduction in cell growth incubated for 72 hrs by MTT assay; type: cell-based; conditions: MRC5, 72 h; how it was run: as §1
[6] = Selectivity index, ratio of IC50 for cytotoxicity against human MRC5 cells to IC50 for antiproliferative activity against human MCF7 cells; conditions: MRC5 cells versus MCF7 cells
[7] = Selectivity index, ratio of IC50 for cytotoxicity against human MRC5 cells to IC50 for antiproliferative activity against human A2780 cells; conditions: MRC5 cells versus A2780 cells
[8] = Selectivity index, ratio of IC50 for cytotoxicity against human MRC5 cells to IC50 for antiproliferative activity against human HT-29 cells; conditions: MRC5 cells versus HT-29 cells
[9] = biological target: Prostaglandin G/H synthase 1 (Homo sapiens, UniProt P23219); experiment: Inhibition of human COX1 using arachidonic acid as substrate incubated for 2 mins by ELISA method
[10] = system: Rattus norvegicus; experiment: Antiinflammatory activity against albino rats assessed as inhibition of carrageenan-induced paw edema at 25 mg/kg, po measured after 2 hrs relative to control; type: functional
How it was run: (§2)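 Carrageenan rat paw edema (Winter method) in male and female adult albino rats (100-140 g). […] Swelling inhibition expressed as % of control at 2-4 h after carrageenan injection.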

[11] = system: Rattus norvegicus; experiment: Antiinflammatory activity against albino rats assessed as inhibition of carrageenan-induced paw edema at 25 mg/kg, po measured after 4 hrs relative to control; type: functional; how it was run: as §2
[12] = system: Rattus norvegicus; experiment: Antiinflammatory activity against albino rats assessed as inhibition of carrageenan-induced paw edema at 0.5 mmol, po measured after 2 hrs relative to control; type: functional; how it was run: as §2
[13] = system: Rattus norvegicus; experiment: Antiinflammatory activity against albino rats assessed as inhibition of carrageenan-induced paw edema at 0.5 mmol, po measured after 4 hrs relative to control; type: functional; how it was run: as §2
[14] = system: MCF7; experiment: Cell cycle arrest in human MCF7 cells assessed as subG1 accumulation at 1 uM incubated for 24 hrs by propidium iodide based flow cytometry (reference value: 0.6 to 3 %); type: functional
[15] = system: MCF7; experiment: Cell cycle arrest in human MCF7 cells assessed as subG1 accumulation at 5 uM incubated for 24 hrs by propidium iodide based flow cytometry (reference value: 0.6 to 3 %); type: functional
[16] = system: MCF7; experiment: Cell cycle arrest in human MCF7 cells assessed as subG1 accumulation at 10 uM incubated for 24 hrs by propidium iodide based flow cytometry (reference value: 0.6 to 3 %); type: functional
[17] = system: MCF7; experiment: Cell cycle arrest in human MCF7 cells assessed as G1 accumulation at 1 uM incubated for 24 hrs by propidium iodide based flow cytometry (reference value: 49.6 to 55.1 %); type: functional
[18] = system: MCF7; experiment: Cell cycle arrest in human MCF7 cells assessed as G1 accumulation at 5 uM incubated for 24 hrs by propidium iodide based flow cytometry (reference value: 49.6 to 55.1 %); type: functional
[19] = system: MCF7; experiment: Cell cycle arrest in human MCF7 cells assessed as G1 accumulation at 10 uM incubated for 24 hrs by propidium iodide based flow cytometry (reference value: 49.6 to 55.1 %); type: functional
[20] = system: MCF7; experiment: Cell cycle arrest in human MCF7 cells assessed as S phase accumulation at 1 uM incubated for 24 hrs by propidium iodide based flow cytometry (reference value: 17.3 to 28.5 %); type: functional
[21] = system: MCF7; experiment: Cell cycle arrest in human MCF7 cells assessed as S phase accumulation at 5 uM incubated for 24 hrs by propidium iodide based flow cytometry (reference value: 17.3 to 28.5 %); type: functional
[22] = system: MCF7; experiment: Cell cycle arrest in human MCF7 cells assessed as S phase accumulation at 10 uM incubated for 24 hrs by propidium iodide based flow cytometry (reference value: 17.3 to 28.5 %); type: functional
[23] = system: MCF7; experiment: Cell cycle arrest in human MCF7 cells assessed as G2/M phase accumulation at 1 uM incubated for 24 hrs by propidium iodide based flow cytometry (reference value: 17.2 to 26.8 %); type: functional
[24] = system: MCF7; experiment: Cell cycle arrest in human MCF7 cells assessed as G2/M phase accumulation at 5 uM incubated for 24 hrs by propidium iodide based flow cytometry (reference value: 17.2 to 26.8 %); type: functional
[25] = system: MCF7; experiment: Cell cycle arrest in human MCF7 cells assessed as G2/M phase accumulation at 10 uM incubated for 24 hrs by propidium iodide based flow cytometry (reference value: 17.2 to 26.8 %); type: functional
[26] = system: MCF7; experiment: Induction of apoptosis in human MCF7 cells assessed as viable cells at 1 uM incubated for 24 hrs by annexin V FITC and propidium iodide staining based flow cytometry (reference value: 76 to 95.9 %); type: functional; conditions: MCF7, 24 h, read-out: Activity
[27] = system: MCF7; experiment: Induction of apoptosis in human MCF7 cells assessed as viable cells at 5 uM incubated for 24 hrs by annexin V FITC and propidium iodide staining based flow cytometry (reference value: 76 to 95.9 %); type: functional; conditions: MCF7, 24 h, read-out: Activity
[28] = system: MCF7; experiment: Induction of apoptosis in human MCF7 cells assessed as viable cells at 10 uM incubated for 24 hrs by annexin V FITC and propidium iodide staining based flow cytometry (reference value: 76 to 95.9 %); type: functional; conditions: MCF7, 24 h, read-out: Activity
[29] = system: MCF7; experiment: Induction of apoptosis in human MCF7 cells assessed as early apoptotic cells at 1 uM incubated for 24 hrs by annexin V FITC and propidium iodide staining based flow cytometry (reference value: 0 to 9 %); type: functional
[30] = system: MCF7; experiment: Induction of apoptosis in human MCF7 cells assessed as early apoptotic cells at 5 uM incubated for 24 hrs by annexin V FITC and propidium iodide staining based flow cytometry (reference value: 0 to 9 %); type: functional
[31] = system: MCF7; experiment: Induction of apoptosis in human MCF7 cells assessed as early apoptotic cells at 10 uM incubated for 24 hrs by annexin V FITC and propidium iodide staining based flow cytometry (reference value: 0 to 9 %); type: functional
[32] = system: MCF7; experiment: Induction of apoptosis in human MCF7 cells assessed as late apoptotic cells at 1 uM incubated for 24 hrs by annexin V FITC and propidium iodide staining based flow cytometry (reference value: 0 to 2.5 %); type: functional
[33] = system: MCF7; experiment: Induction of apoptosis in human MCF7 cells assessed as late apoptotic cells at 5 uM incubated for 24 hrs by annexin V FITC and propidium iodide staining based flow cytometry (reference value: 0 to 2.5 %); type: functional
[34] = system: MCF7; experiment: Induction of apoptosis in human MCF7 cells assessed as late apoptotic cells at 10 uM incubated for 24 hrs by annexin V FITC and propidium iodide staining based flow cytometry (reference value: 0 to 2.5 %); type: functional
[35] = system: MCF7; experiment: Induction of apoptosis in human MCF7 cells assessed as necrotic cells at 1 uM incubated for 24 hrs by annexin V FITC and propidium iodide staining based flow cytometry (reference value: 4.1 to […]); type: functional
[36] = system: MCF7; experiment: Induction of apoptosis in human MCF7 cells assessed as necrotic cells at 5 uM incubated for 24 hrs by annexin V FITC and propidium iodide staining based flow cytometry (reference value: 4.1 to […]); type: functional
[37] = system: MCF7; experiment: Induction of apoptosis in human MCF7 cells assessed as necrotic cells at 10 uM incubated for 24 hrs by annexin V FITC and propidium iodide staining based flow cytometry (reference value: 4.1 to […]); type: functional

Sequence of Prostaglandin G/H synthase 1 (P23219 whole entry): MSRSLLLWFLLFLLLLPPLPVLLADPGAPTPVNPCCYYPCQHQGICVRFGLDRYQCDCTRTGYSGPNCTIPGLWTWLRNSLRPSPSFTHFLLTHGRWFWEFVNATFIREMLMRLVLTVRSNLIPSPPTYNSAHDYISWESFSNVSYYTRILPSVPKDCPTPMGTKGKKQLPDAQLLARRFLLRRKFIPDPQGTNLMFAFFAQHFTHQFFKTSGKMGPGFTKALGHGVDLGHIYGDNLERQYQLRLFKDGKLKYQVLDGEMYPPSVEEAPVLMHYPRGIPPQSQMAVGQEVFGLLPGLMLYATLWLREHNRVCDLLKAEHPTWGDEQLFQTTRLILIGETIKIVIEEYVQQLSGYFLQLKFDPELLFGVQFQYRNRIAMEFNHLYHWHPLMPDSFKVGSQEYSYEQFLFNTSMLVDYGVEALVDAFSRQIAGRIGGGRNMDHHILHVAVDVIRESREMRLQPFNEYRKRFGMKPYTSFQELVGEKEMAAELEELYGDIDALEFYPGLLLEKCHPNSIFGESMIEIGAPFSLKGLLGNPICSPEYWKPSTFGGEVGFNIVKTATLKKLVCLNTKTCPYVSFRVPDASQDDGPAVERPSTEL

Structure (SMILES): N#Cc1c(/N=C/c2cccnc2)c(C(=O)Nc2ccc(Br)cc2)n2c1CCC2
viability at 5 µM [1]: 81%
IC50 [2]: 11.3 µM
IC50 [3]: 23 µM
IC50 [4]: 2.63 µM
IC50 [5]: 25.6 µM
selectivity ratio [6]: 1 to 10
selectivity ratio [7]: 1 to 10
selectivity ratio [8]: 1 to 10
IC50 [9]: > 100 µM

Structure (SMILES): Cc1ccc(-c2cc(C(F)(F)F)nn2-c2ccc(S(N)(=O)=O)cc2)cc1 [CELECOXIB]
inhibition in vivo at 25 mg/kg [10]: 37%
inhibition in vivo at 25 mg/kg [11]: 67.4%

Structure (SMILES): N#Cc1c(/N=C/c2ccco2)c(C(=O)Nc2ccc(Br)cc2)n2c1CCC2
viability at 5 µM [1]: 64%
IC50 [2]: 6.89 µM
IC50 [3]: 12.2 µM
IC50 [4]: 2.04 µM
IC50 [5]: 15.7 µM
selectivity ratio [6]: 1 to 10
selectivity ratio [7]: 1 to 10
selectivity ratio [8]: 1 to 10
IC50 [9]: 13.2 µM
inhibition (INH) [12]: 18.83%
inhibition (INH) [13]: 35.79%
Activity [14]: 1.1%
Activity [15]: 0.4%
Activity [16]: 0.4%
Activity [17]: 24.5%
Activity [18]: 25.5%
Activity [19]: 25%
Activity [20]: 53.7%
Activity [21]: 53.6%
Activity [22]: 51.5%
Activity [23]: 22.1%
Activity [24]: 21.8%
Activity [25]: 23%
viability at 1 µM [26]: 67%
viability at 5 µM [27]: 67%
viability at 10 µM [28]: 71.2%
Activity [29]: 12.8%
Activity [30]: 11.5%
Activity [31]: 7.2%
Activity [32]: 8.8%
Activity [33]: 6.3%
Activity [34]: 5.3%
Activity [35]: 11.4%
Activity [36]: 15.2%
Activity [37]: 16.4%

Structure (SMILES): N#Cc1c(/N=C/c2ccc(Cl)cc2)c(C(=O)Nc2ccc(Br)cc2)n2c1CCC2
viability at 5 µM [1]: 73%
IC50 [2]: 6.03 µM
IC50 [3]: 8.3 µM
IC50 [4]: 7.79 µM
IC50 [5]: 13.8 µM
selectivity ratio [6]: 2 to 52
selectivity ratio [7]: 2 to 52
selectivity ratio [8]: 2 to 52
IC50 [9]: > 100 µM

Now from value to molecule, other results behind:

IC50 [2]: 0.14 µM
IC50 [3]: 0.27 µM
IC50 [4]: 0.89 µM
IC50 [9]: 14.2 µM
Structure (SMILES): CC/C=N/c1c(C#N)c2n(c1C(=O)Nc1ccc(Br)cc1)CCC2
viability at 5 µM [1]: 49%
IC50 [5]: 21.2 µM
selectivity ratio [6]: 24 to 152
selectivity ratio [7]: 24 to 152
selectivity ratio [8]: 24 to 152

IC50 [2]: 9.41 µM
IC50 [3]: 19.3 µM
IC50 [4]: 3.65 µM
IC50 [9]: > 100 µM
Structure (SMILES): N#Cc1c(/N=C/c2cccs2)c(C(=O)Nc2ccc(Br)cc2)n2c1CCC2
viability at 5 µM [1]: 77%
IC50 [5]: 23.1 µM
selectivity ratio [6]: 1 to 10
selectivity ratio [7]: 1 to 10
selectivity ratio [8]: 1 to 10

IC50 [2]: 0.5 µM
IC50 [3]: 4.16 µM
IC50 [4]: 2.97 µM
IC50 [9]: > 100 µM
Structure (SMILES): N#Cc1c(/N=C/c2ccccc2)c(C(=O)Nc2ccc(Br)cc2)n2c1CCC2
viability at 5 µM [1]: 73%
IC50 [5]: 9 µM
selectivity ratio [6]: 2 to 52
selectivity ratio [7]: 2 to 52
selectivity ratio [8]: 2 to 52

IC50 [2]: 1.43 µM
IC50 [3]: 15.6 µM
IC50 [4]: 0.14 µM
IC50 [9]: 27.2 µM
Structure (SMILES): CC/C=N/c1c(C#N)c2n(c1C(=O)Nc1ccccc1)CCCC2
IC50 [5]: 1.53 µM
